Data published in ChEMBL document CHEMBL1149894, “Glycosidic constituents of the tubers of Gymnadenia conopsea” (J Nat Prod, 2008).
Active and inactive are the calls of the source. No cut-off for these calls is given here.

How the values were obtained:
[1] = target: T1, Acetylcholinesterase (Rattus norvegicus) (UniProt P37136); assay: Inhibition of rat brain AChE at 10 uM by Ellman method
T1 sequence (whole entry): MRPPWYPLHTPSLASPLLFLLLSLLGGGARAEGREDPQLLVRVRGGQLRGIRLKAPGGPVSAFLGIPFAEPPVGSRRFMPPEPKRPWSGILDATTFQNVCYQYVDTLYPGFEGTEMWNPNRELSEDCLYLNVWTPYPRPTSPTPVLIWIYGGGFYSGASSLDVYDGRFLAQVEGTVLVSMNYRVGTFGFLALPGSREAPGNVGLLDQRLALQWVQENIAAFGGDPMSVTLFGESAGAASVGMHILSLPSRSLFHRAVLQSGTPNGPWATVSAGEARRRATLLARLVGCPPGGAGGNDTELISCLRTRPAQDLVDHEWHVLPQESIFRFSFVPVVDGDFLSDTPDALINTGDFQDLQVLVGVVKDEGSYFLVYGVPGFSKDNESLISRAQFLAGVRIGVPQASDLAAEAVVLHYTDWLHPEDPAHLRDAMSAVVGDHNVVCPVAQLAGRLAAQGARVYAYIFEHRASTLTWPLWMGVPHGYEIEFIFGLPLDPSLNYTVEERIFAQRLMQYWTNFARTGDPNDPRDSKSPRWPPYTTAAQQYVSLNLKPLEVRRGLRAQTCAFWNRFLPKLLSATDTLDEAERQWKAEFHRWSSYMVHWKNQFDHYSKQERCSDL
Outline: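 Source: fresh rat brain homogenised in 9 volumes of ice-cold PBS, incubated with each test compound separately. Activity measured spectrophotometrically at 25 °C by the Ellman method; test compounds at 10^-5 M; donepezil as positive control; read as percent inhibition.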

[2] = target: T2, Amine oxidase [flavin-containing] B (Rattus norvegicus, UniProt P19643); assay: Inhibition of rat brain monoamine oxidase B at 10 uM
T2 sequence (P19643 whole entry): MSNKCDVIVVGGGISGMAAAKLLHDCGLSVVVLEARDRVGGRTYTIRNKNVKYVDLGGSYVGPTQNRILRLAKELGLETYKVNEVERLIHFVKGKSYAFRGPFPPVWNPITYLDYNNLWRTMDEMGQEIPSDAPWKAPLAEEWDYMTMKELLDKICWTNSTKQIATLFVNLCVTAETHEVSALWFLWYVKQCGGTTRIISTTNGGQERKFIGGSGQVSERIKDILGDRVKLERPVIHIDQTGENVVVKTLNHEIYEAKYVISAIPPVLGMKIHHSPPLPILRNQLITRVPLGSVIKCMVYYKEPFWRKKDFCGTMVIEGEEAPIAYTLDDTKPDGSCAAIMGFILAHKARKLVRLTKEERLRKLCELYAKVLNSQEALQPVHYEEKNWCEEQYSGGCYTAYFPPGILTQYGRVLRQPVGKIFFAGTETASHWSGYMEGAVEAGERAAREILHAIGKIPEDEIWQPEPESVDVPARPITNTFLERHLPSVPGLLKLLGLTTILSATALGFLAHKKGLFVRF
Outline: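 Fresh rat brain homogenized in 9-fold volume of ice-cold PBS and incubated separately with each compound at 10^-5 M. MAO-B activity was determined by quantifying the oxidation product of benzylamine substrate. Pargyline was the positive control. The value is reported as an inhibition rate.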

CCOCc1ccc(O[C@@H]2O[C@H](CO)[C@@H](O)[C@H](O[C@@H]3O[C@H](CO)[C@@H](O)[C@H](O)[C@H]3O)[C@H]2O)cc1
Activity [1]: inactive | Activity [2]: Not Active

CC(C)C[C@](O[C@@H]1O[C@H](CO)[C@@H](O)[C@H](O)[C@H]1O)(C(=O)OCc1ccc(O[C@@H]2O[C@H](CO)[C@@H](O)[C@H](O)[C@H]2O)cc1)[C@H](O)C(=O)OCc1ccc(O[C@@H]2O[C@H](CO)[C@@H](O)[C@H](O[C@@H]3O[C@H](CO)[C@@H](O)[C@H](O)[C@H]3O)[C@H]2O)cc1
Activity [1]: inactive | Activity [2]: Not Active

CC(C)C[C@](O[C@@H]1O[C@H](CO)[C@@H](O)[C@H](O)[C@H]1O)(C(=O)OCc1ccc(O[C@@H]2O[C@H](CO)[C@@H](O)[C@H](O)[C@H]2O)cc1)C(O)C(=O)OCc1ccc(O[C@@H]2O[C@H](CO)[C@@H](O[C@H]3O[C@H](CO)[C@@H](O)[C@H](O)[C@H]3O)[C@H](O)[C@H]2O)cc1 (stereo partly drawn)
Activity [1]: inactive | Activity [2]: Not Active

OCc1ccc(O[C@@H]2O[C@H](CO)[C@@H](O[C@@H]3O[C@H](CO)[C@@H](O)[C@H](O)[C@H]3O)[C@H](O)[C@H]2O)cc1
Activity [1]: inactive | Activity [2]: Not Active

OCc1ccc(O[C@@H]2O[C@H](CO)[C@@H](O[C@H]3O[C@H](CO)[C@@H](O)[C@H](O)[C@H]3O)[C@H](O)[C@H]2O)cc1
Activity [1]: inactive | Activity [2]: Not Active

CC(C)C[C@](CC(=O)OCc1ccc(O[C@@H]2O[C@H](CO)[C@@H](O)[C@H](O)[C@H]2O)cc1)(O[C@@H]1O[C@H](CO)[C@@H](O)[C@H](O)[C@H]1O)C(=O)O
Activity [1]: inactive | Activity [2]: Not Active

OCc1ccc(O[C@@H]2O[C@H](CO)[C@@H](O)[C@H](O[C@@H]3O[C@H](CO)[C@@H](O)[C@H](O)[C@H]3O)[C@H]2O)cc1
Activity [1]: inactive | Activity [2]: Not Active

CC(C)C[C@](O)(C(=O)OCc1ccc(O[C@@H]2O[C@H](CO)[C@@H](O)[C@H](O)[C@H]2O)cc1)[C@H](O)C(=O)OCc1ccc(O[C@@H]2O[C@H](CO[C@@H]3O[C@H](CO)[C@@H](O)[C@H](O)[C@H]3O)[C@@H](O)[C@H](O)[C@H]2O)cc1
Activity [1]: inactive | Activity [2]: Not Active

COC(=O)[C@@H](O)[C@](O)(CC(C)C)C(=O)OCc1ccc(O[C@@H]2O[C@H](CO)[C@@H](O)[C@H](O)[C@H]2O)cc1
Activity [1]: inactive | Activity [2]: Not Active
